# Source: PubChem BioAssay
# The entries come from a sample that favours hits as a whole.
# UPR CHOP act – apoptotic UPR (CHOP) activation. CHO-CHOP luciferase reporter, luminescence; percent of tunicamycin response over DMSO baseline. activation, % at 10 µM. 330,000 tested, 0.34% active. AID 449763;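 active = at 10 µM dose, activation of 40% or more, normalized to positive control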;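 note: 100% = tunicamycin at 10 µg/mL and 0% = DMSO alone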
#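 System: CHO CHOP reporter cells. Amount: 500 cells per well. Buffer or medium: F12 medium, 10% FBS. Compound dosing: one dose, 10 µM in 0.5% DMSO. Incubation: 6 h compound exposure at 37 °C after overnight seeding. Technique: Steady-Glo luciferase luminescence. Benchmarks: tunicamycin and DMSO controls.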
# Jurkat NFkB inh – inhibitors of the PMA/ionomycin-induced NF-kB reporter in Jurkat cells; inhibition, % at 4 µM; PMA/ionomycin-induced NF-kB luciferase reporter, luminescence; 330,000 tested, 0.53% active; AID 435003; in the data active = inhibition above about 50%
# 697 NFkB inh – lowers PMA/ionomycin-induced NF-kB signal in 697 B cells; 697 B-cell NF-kB luciferase reporter, 16 h; inhibition, % at 4 µM; 330,000 tested, 0.33% active; AID 435022; in the data active = inhibition above about 35%
# UPR XBP1 act – activators of adaptive arm of unfolded protein response (XBP1) | CHO-XBP1 luciferase reporter, IRE1-XBP1 UPR activation, luminescence; percent of tunicamycin response, DMSO as zero | activation, % at 20 µM | 330,000 tested, 0.33% active | AID 463104;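 active = versus positive control, 20 µM dose yields 30% or more activation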;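 note: 100% = tunicamycin at 10 µg/mL and 0% = DMSO only wells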
#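 Material: CHO-XBP1 cells stably carrying IRE1-XBP1-driven luciferase reporter | Medium: F12 with 10% serum | Compound dosing: 20 µM single concentration, DMSO 1% | Incubation: Overnight seeding at 37 °C, 6 h compound treatment at 37 °C | Detection: Steady-Glo luminescence read | Read-out basis: % activation of reporter signal versus tunicamycin and DMSO controls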
# CHOP inhibitor – inhibitors of CHOP induction in ER stress response; CHO-K1 CHOP-promoter luciferase, tunicamycin-induced, 15-18 h; inhibition, % at 10 µM; 220,000 tested, 3.8% active; AID 2732;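 active = compounds that reduced the stress-induced luciferase reporter signal by more than about 70% of percent inhibition, limit read from the data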;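 note: 0% = tunicamycin plus vehicle and 100% = wells without tunicamycin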
# CHOP confirm – confirmation of CHOP induction inhibitors; shares compounds with CHOP inhibitor; 2,100 tested, 45% active; inhibition, % at 10 µM; CHO-CHOP promoter luciferase reporter, tunicamycin-induced, luminescence;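 active = mean of three repeat readings of reporter signal inhibition above a set limit, cut at about 70% in these data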;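 note: 0% = tunicamycin plus vehicle and 100% = wells lacking tunicamycin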
# Jurkat NFkB conf – lowers PMA/ionomycin-induced NF-kB signal in Jurkat cells; shares compounds with Jurkat NFkB inh; Jurkat NF-kB luciferase, 16 h; inhibition, % at 4 µM; 2,700 tested, 27% active; AID 435020;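 active = inhibition reaching about 45% at 4 µM in either replicate, limit read from the data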;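 note: plate controls were PMA/ionomycin stimulated DMSO wells for no effect and unstimulated DMSO wells for full effect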
# Numbers without * were called inactive; x = not tested or not shown.
SMILES,UPR CHOP act,Jurkat NFkB inh,697 NFkB inh,UPR XBP1 act,CHOP inhibitor,CHOP confirm,Jurkat NFkB conf
O=C(Nc1ccc(S(=O)(=O)N2CCOCC2)cc1)c1ccc(CN2CCc3ccccc3C2)cc1,5,77*,30,-5,101*,89*,74*
CCCNC(=O)c1nnsc1S(=O)c1ccc(Cl)cc1 (configuration not stated),-11,59*,2,-8,107*,141*,17
CCOC(=O)C1=C(c2ccccc2)O/C(=C(/C#N)C(F)(F)F)S1,54*,75*,-230,-2,97*,113*,54*
Cc1ccccc1-c1nnc(SCC(=O)NC2CCS(=O)(=O)C2)n1C (configuration not stated),2,3,13,3,x,x,x
COc1cc(-c2nc(-c3cccc(C)c3)no2)cc(OC)c1OC,0,-27,-25,7,7,x,x
Cc1ccc2nc(-c3ccc(NC(=O)CSc4ccccc4)cc3)[nH]c2c1,2,-153,-118,3,103*,-26,-118
CC1CCCCC12NC(=O)N(CC(=O)Nc1ccccc1N1CCOCC1)C2=O (configuration not stated),0,1,14,1,9,x,x
O=S(=O)(c1ccc(OCC2CO2)cc1)c1ccc(OCC2CO2)cc1 (configuration not stated),-4,5,7,0,17,x,x
O=C1C(=O)c2ccc(-c3ccccc3)cc2-c2ccccc21,-9,53*,21,-7,109*,140*,24
Cc1ccc(-n2ncc3c(NCc4cccnc4)ncnc32)c(C)c1,2,22,-54,-2,59,x,x
CCN(CC(=O)NCc1ccccn1)S(=O)(=O)c1cc(Cl)ccc1Cl,1,9,14,-2,x,x,x
CS(=O)c1nc(-c2ccc(Br)cc2)cc(-c2ccccc2)c1C#N (configuration not stated),162*,93*,-188,1,x,-14,91*
COc1ccc(-c2nc3ccc(C)cc3c(=O)o2)cc1OC,6,-6,3,-1,x,x,x
COc1ccc(C(=O)NCCC(=O)N2CCC3(CC2)NCCc2[nH]cnc23)cc1,2,-5,5,-1,x,x,x
COc1ccc(/C=N/NC(=O)c2cccc(NC(C)=O)c2)c(OC)c1,-1,-10,11,-1,0,x,x
O=[N+]([O-])c1ccc(-c2nc(C(Cl)Cl)c3ccccc3n2)cc1,-7,97*,-102,-4,105*,124*,42
CCCCCCCCCCCCCCCC[n+]1ccc(/C=N/O)cc1,24,80*,9,8,103*,125*,54*
Cc1ccc(NC(=O)c2cc3ccccc3oc2=O)cc1S(=O)(=O)N(C)C,-8,56*,-48,-10,102*,110*,91*
Cc1cccc(C(=O)OCC(=O)NC(=O)NCc2ccccc2)c1,0,4,18,-3,x,x,x
O=S1(=O)C=C(Sc2nc3cc(Cl)ccc3o2)c2ccccc21,-9,97*,-185,-5,x,138*,90*
CCC(Cc1ccccc1)n1c(=S)[nH]c2ccccc2c1=O (configuration not stated),-1,6,6,2,97*,82*,x
C=C(C)COc1ccc(-c2n[nH]c(C)c2-c2ccc(Br)cc2)c(O)c1,0,50*,-19,14,x,106*,26
Nc1nn2cc(-c3ccccc3)nc2c2ccccc12,3,-190,-182,2,6,x,-84
C=CCNC(=O)c1cc(-c2ccc(Br)cc2)on1,4,-177,-116,0,11,x,-58
COCCN(C(=O)CCN1C(=O)C2CC=CCC2C1=O)c1c(N)n(CC(C)C)c(=O)[nH]c1=O (configuration not stated),-3,0,3,-1,x,x,x
SMILES,UPR CHOP act,Jurkat NFkB inh,697 NFkB inh,UPR XBP1 act,CHOP inhibitor,CHOP confirm,Jurkat NFkB conf
Cc1ccc(CN2C(=O)CSC(C)C2=O)cc1 (configuration not stated),0,-10,-14,3,x,x,x
Nc1ccc2c(c1)C(=O)C(=O)c1ccccc1-2,-8,84*,5,-8,x,140*,24
O=[N+]([O-])c1cccc(-c2cn3nc(-c4ccccc4)c(-c4ccccc4)nc3n2)c1,3,-18,3,2,0,x,x
COc1ccc(N=Nc2cc(-c3ccccc3)ccc2O)cc1,0,-10,-15,-1,x,x,x
CCCCc1nnc(SCC(=O)NC2CCCCC2)n1C,0,2,-6,-4,x,x,x
CCCCn1c(-c2nonc2N)nc2ccccc21,2,19,4,-1,100*,42,x
Cc1nn(CC(=O)NCC(C)c2ccccc2)c(=O)c2cc(-c3ccccc3)nn12 (configuration not stated),3,21,-5,-2,x,x,x
O=C(Cn1ccc2ccccc2c1=O)NCC(=O)Nc1ccc(F)cc1F,-1,-7,7,10,x,x,x
O=C(CSc1ncnc2ccccc12)c1cccs1,-3,-157,-70,-3,43,x,-62
Cc1ccc(NC(=O)c2nc[nH]c2C(=O)N[C@@H](C)C(=O)OC(C)(C)C)cc1,-1,-18,-17,-2,97*,78*,x
CCc1nc(NCC(C)C)c(C#N)c2c1COC(C)(C)C2,0,9,7,0,108*,71*,x
O=C(Nc1nnc(COc2ccccc2F)s1)Nc1ccccc1F,0,3,21,5,99*,-6,x
Cc1ccccc1CSc1nc2[nH]ncc2c(=O)[nH]1,0,-4,13,2,15,x,x
COc1ccc(C(=O)NNC(=O)c2ccccn2)cc1,-12,52*,-61,-8,104*,124*,63*
FC(F)(F)c1cccc(NC(=S)Nc2ccc(Cl)cc2Cl)c1,1,-15,-11,-4,105*,101*,x
N#CCCn1cc(C(=O)CN2C(=O)NC3(CCCCCC3)C2=O)c2ccccc21,2,1,12,-3,x,x,x
C=CS(=O)(=O)c1ccc(Oc2ccc(S(=O)(=O)C=C)cc2)cc1,-7,78*,3,-6,x,120*,91*
Cc1cc(C)nc(/N=c2/ssnc2Cl)c1,14,-3,12,-5,96*,19,x
CCOc1ccc(C2CC(=O)c3c([nH]c(C(=O)OC)c3C)C2)cc1OC (configuration not stated),-1,-6,16,0,37,x,x
CCCCCCCCCCCCCCCC[n+]1cccc(C(=O)N(CC)CC)c1,0,86*,-28,-1,108*,115*,75*
CS(=O)(=O)c1ccc(C(=O)Nc2ccc(N3CCCCC3)cc2)c(Cl)c1,-1,-13,-29,-3,6,x,x
O=C(/C=C/c1cccc([N+](=O)[O-])c1)n1cnc2ccccc21,-4,71*,-43,-4,107*,116*,40
